We go through three molecules from ChEMBL document CHEMBL4715934, “Discovery of Imidazopyridines as Potent Inhibitors of Indoleamine 2,3-Dioxygenase 1 for Cancer Immunotherapy” (ACS Med Chem Lett, 2021).

The nature of data set [1]: Metabolic stability in rat liver microsomes assessed as parent compound remaining at 0.5 uM after 10 mins. Conditions: read-out: Stabilty. It is filed as ADME, Microsome. In a few lines:
(§1)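 Parent compound at 0.5 μM incubated 10 min with 1 mg/mL human, mouse or rat liver microsomes; fraction of parent remaining reported; average of N = 2 unless noted.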

Data set [2] can be described thus: In vivo inhibition of IDO1 in mouse xenografted with human SKOV3 cells assessed as reduction in tumor kynurenine AUEC at 60 mg/kg, po qd for 5 days measured upto 24 hrs after dosing relative to vehicle treated control. The format is functional. Particulars: SK-OV-3, po, 120 h, time 5 day. In a few lines:
(§2)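 nu/nu nude mice carrying SKOV3 tumors grown 2 weeks; dosed QD for 5 days starting day 14. On day 18, tumor sampled at 2, 6 and 24 h for drug level and kynurenine. […] Kyn reduction measured at steady state after the 5th dose, taken as area under the Kyn concentration–time curve 0–24 h versus vehicle control.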

Data set [3] in a line: Induction of proliferation of human T eff cells by T cell/DC mixed lymphocyte reaction (MLR) assay.
Data set [4] can be described thus: in vivo. Particulars: mouse, tumor, po, 60 mg/kg.
Data set [5] deals with T1, Indoleamine 2,3-dioxygenase 1 (Homo sapiens, UniProt P14902). In words: Inhibition of IDO1 in recombinant IFN-gamma induced human HeLa cells incubated for 18 hrs by fluorescence microplate reader assay. In a few lines: (§3)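 HeLa (human) or M109 (murine) cells induced with IFNγ to express IDO1, then cellular IDO1 activity measured; values are the average of N = 2 unless noted.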

Data set [6] deals with Indoleamine 2,3-dioxygenase 1 (Mus musculus, UniProt P28776). As to the kind of experiment: Inhibition of IDO1 in recombinant IFN-gamma induced mouse M109 cells incubated for 18 hrs by fluorescence microplate reader assay. It is filed as cell-based. In a few lines: as §3
Data set [7] is described as follows: Metabolic stability in human liver microsomes assessed as parent compound remaining at 0.5 uM after 10 mins. Conditions: read-out: Stabilty. The format is ADME, Microsome. In a few lines:
as §1

Data set [8] is described as follows: Metabolic stability in mouse liver microsomes assessed as parent compound remaining at 0.5 uM after 10 mins. It is filed as ADME, Microsome. Conditions: read-out: Stabilty. In a few lines:
as §1

Data set [9] deals with T1, Indoleamine 2,3-dioxygenase 1. As to the kind of experiment: Inhibition of IDO1 in IFN-gamma/LPS induced human whole blood assessed as tryptophan/kynurenine level measured after 18 hrs by RapidFire mass spectrometry. It is filed as tissue-based.
For data set [10], the target named is T2, Nuclear receptor subfamily 1 group I member 2 (Homo sapiens, UniProt O75469).
T2 sequence (O75469 whole entry): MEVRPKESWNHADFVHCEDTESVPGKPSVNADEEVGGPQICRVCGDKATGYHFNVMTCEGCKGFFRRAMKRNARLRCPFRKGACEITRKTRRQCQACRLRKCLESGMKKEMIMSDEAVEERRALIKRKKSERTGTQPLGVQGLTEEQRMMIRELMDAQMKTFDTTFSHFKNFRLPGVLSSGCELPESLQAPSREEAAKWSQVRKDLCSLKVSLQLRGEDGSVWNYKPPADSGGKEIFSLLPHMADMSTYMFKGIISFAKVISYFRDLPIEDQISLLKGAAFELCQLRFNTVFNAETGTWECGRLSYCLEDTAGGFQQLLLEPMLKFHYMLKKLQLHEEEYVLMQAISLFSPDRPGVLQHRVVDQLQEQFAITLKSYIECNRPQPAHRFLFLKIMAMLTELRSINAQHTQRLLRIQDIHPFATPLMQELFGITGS
As to the kind of experiment: Transactivation of PXR (unknown origin) assessed as CYP450 induction.

The target in data set [11] is T3, PXR (NR1I2) (Homo sapiens, UniProt O75469).
T3 sequence (O75469 whole entry): T2 sequence (O75469 whole entry)
In words: Transactivation of PXR (unknown origin) assessed as CYP450 induction relative to rifampicin.

The nature of data set [12]: Metabolic stability assessed as human CYP-mediated metabolism by measuring half life. The format is ADME.
Data set [13] in a line: Metabolic stability assessed as mouse CYP-mediated metabolism by measuring half life. It is filed as ADME.
The nature of data set [14]: Metabolic stability assessed as rat CYP-mediated metabolism by measuring half life. It is filed as ADME.
A short description of data set [15]: Metabolic stability assessed as dog CYP-mediated metabolism by measuring half life. It is filed as ADME, Canis lupus familiaris.
Data set [16] in a line: Metabolic stability assessed as cynomolgus monkey CYP-mediated metabolism by measuring half life. It is filed as ADME, Macaca fascicularis.
Data set [17] can be described thus: Metabolic stability assessed as human UGT-mediated metabolism by measuring half life. The format is ADME.
Data set [18] is described as follows: Metabolic stability assessed as mouse UGT -mediated metabolism by measuring half life. The format is ADME.
Data set [19] is described as follows: Metabolic stability assessed as rat UGT -mediated metabolism by measuring half life. The format is ADME.
A short description of data set [20]: Metabolic stability assessed as dog UGT -mediated metabolism by measuring half life. It is filed as ADME, Canis lupus familiaris.
The nature of data set [21]: Metabolic stability assessed as cynomolgus monkey UGT -mediated metabolism by measuring half life. It is filed as ADME, Macaca fascicularis.
A short description of data set [22]: Permeability at pH 5.5 by PAMPA. The format is ADME. Conditions: read-out: permeability.
The nature of data set [23]: Permeability at pH 7.4 by PAMPA. It is filed as ADME. Conditions: read-out: permeability.
Data set [24] is described as follows: Permeability across apical to basolateral side in human Caco2 cells. It is filed as ADME, cell-based. Conditions: Caco-2, read-out: permeability.
Data set [25] can be described thus: Permeability across basolateral to apical side in human Caco2 cells. It is filed as ADME, cell-based. Particulars: Caco-2, read-out: permeability.
Data set [26] addresses T4, Cytochrome P450 1A2 (Homo sapiens, UniProt P05177).
T4 sequence (P05177 whole entry): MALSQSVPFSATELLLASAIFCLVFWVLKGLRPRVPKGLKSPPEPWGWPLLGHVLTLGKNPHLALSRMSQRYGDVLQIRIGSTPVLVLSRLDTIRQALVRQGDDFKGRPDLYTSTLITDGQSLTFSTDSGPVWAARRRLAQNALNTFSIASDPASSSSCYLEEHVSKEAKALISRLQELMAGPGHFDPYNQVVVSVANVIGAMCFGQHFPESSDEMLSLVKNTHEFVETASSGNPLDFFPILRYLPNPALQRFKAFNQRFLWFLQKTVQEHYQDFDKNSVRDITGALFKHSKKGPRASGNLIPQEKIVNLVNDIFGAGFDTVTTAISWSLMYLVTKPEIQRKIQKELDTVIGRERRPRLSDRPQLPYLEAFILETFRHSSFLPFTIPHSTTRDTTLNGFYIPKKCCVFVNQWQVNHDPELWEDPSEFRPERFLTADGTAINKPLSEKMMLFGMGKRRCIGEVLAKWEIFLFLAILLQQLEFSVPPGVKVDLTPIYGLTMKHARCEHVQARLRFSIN
In words: Inhibition of recombinant human CYP1A2. The format is ADME.

For data set [27], the target named is Cytochrome P450 2D6 (Homo sapiens, UniProt P10635). In words: Inhibition of recombinant human CYP2D6. The format is ADME.
Data set [28] addresses T5, Cytochrome P450 2C8 (Homo sapiens, UniProt P10632).
T5 sequence (P10632 whole entry): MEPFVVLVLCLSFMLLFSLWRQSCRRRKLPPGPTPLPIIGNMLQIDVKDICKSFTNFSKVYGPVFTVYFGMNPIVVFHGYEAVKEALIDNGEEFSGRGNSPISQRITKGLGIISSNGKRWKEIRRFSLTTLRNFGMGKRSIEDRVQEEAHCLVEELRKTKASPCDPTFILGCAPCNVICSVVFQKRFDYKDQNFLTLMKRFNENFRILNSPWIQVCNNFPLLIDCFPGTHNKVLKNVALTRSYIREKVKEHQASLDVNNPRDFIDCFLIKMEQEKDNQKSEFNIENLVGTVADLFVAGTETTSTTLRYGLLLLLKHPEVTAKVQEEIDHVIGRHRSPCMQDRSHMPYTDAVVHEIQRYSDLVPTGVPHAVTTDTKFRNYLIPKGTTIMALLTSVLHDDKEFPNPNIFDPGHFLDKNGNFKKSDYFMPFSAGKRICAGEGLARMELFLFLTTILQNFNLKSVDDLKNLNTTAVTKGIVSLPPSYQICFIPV
As to the kind of experiment: Inhibition of recombinant human CYP2C8. The format is ADME.

For data set [29], the target named is Cytochrome P450 2C9 (Homo sapiens, UniProt P11712). As to the kind of experiment: Inhibition of recombinant human CYP2C9. The format is ADME.
Data set [30] deals with Cytochrome P450 2C19 (Homo sapiens, UniProt P33261). In words: Inhibition of recombinant human CYP2C19. The format is ADME.
The target of data set [31] is Cytochrome P450 3A4 (Homo sapiens, UniProt P08684). In words: Inhibition of recombinant human CYP3A4. It is filed as ADME.
The nature of data set [32]: AUC (0 to 24 hrs) in mouse xenografted with human SKOV3 cells assessed in tumor at 20 mg/kg, po qd for 5 days measured upto 24 hrs after dosing. The format is ADME, organism-based. Also noted: route oral, dose 20 mg/kg, time 5 day. In a few lines:
as §2

Structures are written as SMILES.

T1 sequence (P14902 whole entry): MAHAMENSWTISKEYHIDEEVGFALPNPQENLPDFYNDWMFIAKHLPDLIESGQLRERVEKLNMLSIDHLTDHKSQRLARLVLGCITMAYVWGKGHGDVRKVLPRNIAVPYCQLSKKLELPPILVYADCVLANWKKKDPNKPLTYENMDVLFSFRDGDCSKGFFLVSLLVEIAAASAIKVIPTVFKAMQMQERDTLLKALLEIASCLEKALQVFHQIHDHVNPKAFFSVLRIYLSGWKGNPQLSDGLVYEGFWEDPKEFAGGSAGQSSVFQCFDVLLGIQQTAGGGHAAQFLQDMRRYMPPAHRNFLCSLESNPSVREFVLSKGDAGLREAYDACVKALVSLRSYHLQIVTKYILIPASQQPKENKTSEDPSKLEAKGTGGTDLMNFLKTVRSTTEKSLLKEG
Indoleamine 2,3-dioxygenase 1 (Mus musculus, UniProt P28776), sequence (P28776 whole entry): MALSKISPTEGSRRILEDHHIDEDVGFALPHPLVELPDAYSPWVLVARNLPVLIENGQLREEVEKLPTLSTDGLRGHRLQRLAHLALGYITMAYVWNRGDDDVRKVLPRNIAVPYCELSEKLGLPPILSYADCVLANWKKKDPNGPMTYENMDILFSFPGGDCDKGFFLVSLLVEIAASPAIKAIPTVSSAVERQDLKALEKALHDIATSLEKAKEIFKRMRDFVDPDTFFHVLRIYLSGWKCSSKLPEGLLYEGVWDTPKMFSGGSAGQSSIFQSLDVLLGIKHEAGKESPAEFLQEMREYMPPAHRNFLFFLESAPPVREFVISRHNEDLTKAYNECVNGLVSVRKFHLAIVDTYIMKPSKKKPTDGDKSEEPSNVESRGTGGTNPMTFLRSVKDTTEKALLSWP
Cytochrome P450 3A4, sequence (P08684 whole entry): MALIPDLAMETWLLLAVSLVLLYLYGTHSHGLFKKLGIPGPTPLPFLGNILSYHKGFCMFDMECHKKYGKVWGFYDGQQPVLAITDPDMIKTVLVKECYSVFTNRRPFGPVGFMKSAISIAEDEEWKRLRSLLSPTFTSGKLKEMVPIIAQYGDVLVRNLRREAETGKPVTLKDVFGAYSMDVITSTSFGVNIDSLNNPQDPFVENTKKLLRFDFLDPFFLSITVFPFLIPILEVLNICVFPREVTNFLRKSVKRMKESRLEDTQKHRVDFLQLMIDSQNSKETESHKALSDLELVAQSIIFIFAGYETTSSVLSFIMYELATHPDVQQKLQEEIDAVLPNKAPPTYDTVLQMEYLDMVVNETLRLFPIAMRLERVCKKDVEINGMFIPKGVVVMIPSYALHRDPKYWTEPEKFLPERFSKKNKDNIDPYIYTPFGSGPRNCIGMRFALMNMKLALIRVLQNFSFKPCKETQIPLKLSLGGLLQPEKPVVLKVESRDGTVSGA
Cytochrome P450 2D6, sequence (P10635 whole entry): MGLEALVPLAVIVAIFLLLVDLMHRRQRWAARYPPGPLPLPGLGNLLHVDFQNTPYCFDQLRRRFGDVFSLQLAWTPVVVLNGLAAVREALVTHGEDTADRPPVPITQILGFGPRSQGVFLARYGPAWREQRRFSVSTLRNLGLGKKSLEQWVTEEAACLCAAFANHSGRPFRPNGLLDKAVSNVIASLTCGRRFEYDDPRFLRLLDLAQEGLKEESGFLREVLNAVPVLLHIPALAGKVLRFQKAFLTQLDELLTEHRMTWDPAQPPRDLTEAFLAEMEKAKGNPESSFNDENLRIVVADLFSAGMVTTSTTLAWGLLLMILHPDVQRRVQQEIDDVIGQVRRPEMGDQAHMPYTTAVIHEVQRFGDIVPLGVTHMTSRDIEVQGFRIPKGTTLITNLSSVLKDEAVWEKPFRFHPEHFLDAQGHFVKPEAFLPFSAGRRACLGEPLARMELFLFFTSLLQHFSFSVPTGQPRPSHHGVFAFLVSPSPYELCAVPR
Cytochrome P450 2C9, sequence (P11712 whole entry): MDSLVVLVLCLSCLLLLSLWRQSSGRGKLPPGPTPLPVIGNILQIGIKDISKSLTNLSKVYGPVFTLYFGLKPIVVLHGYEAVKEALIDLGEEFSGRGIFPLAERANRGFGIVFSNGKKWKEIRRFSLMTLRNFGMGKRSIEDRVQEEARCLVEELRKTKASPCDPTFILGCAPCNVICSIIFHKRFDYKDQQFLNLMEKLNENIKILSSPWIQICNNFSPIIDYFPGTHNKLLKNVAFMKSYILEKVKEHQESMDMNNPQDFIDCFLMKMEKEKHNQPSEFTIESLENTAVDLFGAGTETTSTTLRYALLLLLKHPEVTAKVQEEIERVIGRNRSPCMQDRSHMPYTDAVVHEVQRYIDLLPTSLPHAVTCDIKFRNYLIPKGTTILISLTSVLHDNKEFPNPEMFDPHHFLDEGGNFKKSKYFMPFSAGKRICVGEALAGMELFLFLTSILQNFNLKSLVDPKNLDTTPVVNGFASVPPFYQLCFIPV
Cytochrome P450 2C19, sequence (P33261 whole entry): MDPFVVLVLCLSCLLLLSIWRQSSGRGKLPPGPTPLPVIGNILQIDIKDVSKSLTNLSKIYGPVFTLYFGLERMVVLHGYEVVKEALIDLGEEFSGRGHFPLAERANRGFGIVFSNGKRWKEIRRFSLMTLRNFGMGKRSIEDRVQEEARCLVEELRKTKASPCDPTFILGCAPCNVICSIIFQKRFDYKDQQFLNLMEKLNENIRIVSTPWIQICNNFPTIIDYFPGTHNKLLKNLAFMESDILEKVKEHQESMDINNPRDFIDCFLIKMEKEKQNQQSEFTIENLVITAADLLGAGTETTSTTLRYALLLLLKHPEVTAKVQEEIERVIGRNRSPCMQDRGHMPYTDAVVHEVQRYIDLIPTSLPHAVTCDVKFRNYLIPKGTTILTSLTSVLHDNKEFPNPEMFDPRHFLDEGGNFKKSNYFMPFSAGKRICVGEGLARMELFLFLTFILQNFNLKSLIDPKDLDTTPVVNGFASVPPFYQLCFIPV

With `C[C@@H](C(=O)Nc1ccc(Cl)cc1)[C@H]1CC[C@@H](c2ccnc3ccc(F)cc32)CC1`, the remaining at 10 min, 0.5 µM in data set [1] was found to be 86%. Besides, the inhibition in vivo at 60 mg/kg in [2] was determined as 61%. Moreover, it took 2 nM to reach a half-maximal effect in data set [3] (EC50). In addition, the AUC at 120 h in data set [4] stood at 34.9 µM·h.

Take `CCC(Nc1nnc(-c2ccc(OC)cc2)o1)[C@H]1CC[C@H](Oc2ccnc3ccccc23)CC1` (some centres undefined): the IC50 was determined as 13 nM in data set [5], 148 nM in data set [6] and 459 nM in data set [9]. Further, the values for the remaining at 10 min, 0.5 µM in data set [7], in [8] and in [1] were 83%, 39% and 88%, respectively. Further, the EC50 in [10] was greater than 50000 nM. For the same molecule, the maximum response (Emax) in data set [11] was greater than 50%.

On to `CCC(c1nc2ncc(Cl)cc2[nH]1)[C@H]1CC[C@@H](c2ccnc3ccc(C(F)(F)F)cc32)CC1` (some centres undefined), for which the 50% inhibitory concentration (IC50) in data set [5] is 2 nM; in data set [6], 3 nM; in [9], 21 nM; in data set [26], 2550 nM; in [27], 4280 nM; in data set [28], 1470 nM. Moreover, the concentration for half-maximal inhibition (IC50) was 242 nM in data set [29], 1130 nM in [30] and 1930 nM in data set [31]. In addition, the remaining at 10 min, 0.5 µM in data set [7] was 81%; in data set [8], 57%; in [1], 81%. Also, the half-life in [12] came to 0.9 h; in data set [13] it was 0.283 h; in [14], 1 h; in [15] it was 0.683 h; in data set [16], 0.35 h; in data set [17], 1.58 h. In addition, the half-life in data set [18] was greater than 2 h; in [19] it was 1.78 h; in data set [20], 1.75 h; in data set [21], greater than 2 h. The Papp in [22] was found to be 238 ×10⁻⁶ cm/s; in data set [23], 263 ×10⁻⁶ cm/s. Moreover, the Papp A→B in [24] is 11.3 ×10⁻⁶ cm/s. Further, in [25], the Papp B→A turned out to be 6.6 ×10⁻⁶ cm/s. Also, the AUC at 120 h in [32] turned out to be 43.6 µM·h.
